Screening data: PubChem BioAssay, several laboratories
TNAP inh no acc – TNAP (human) inhibition, acceptor-free conditions; purified TNAP, CDP-star luminescence, 30 min; inhibition, % at 20 µM; hit rate 0.26% among 200,000;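 active means tissue-nonspecific alkaline phosphatase inhibition above about 50% at 20 µM in the single-dose screen, limit read from the data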
Target sequence (P05186 whole entry, looked up): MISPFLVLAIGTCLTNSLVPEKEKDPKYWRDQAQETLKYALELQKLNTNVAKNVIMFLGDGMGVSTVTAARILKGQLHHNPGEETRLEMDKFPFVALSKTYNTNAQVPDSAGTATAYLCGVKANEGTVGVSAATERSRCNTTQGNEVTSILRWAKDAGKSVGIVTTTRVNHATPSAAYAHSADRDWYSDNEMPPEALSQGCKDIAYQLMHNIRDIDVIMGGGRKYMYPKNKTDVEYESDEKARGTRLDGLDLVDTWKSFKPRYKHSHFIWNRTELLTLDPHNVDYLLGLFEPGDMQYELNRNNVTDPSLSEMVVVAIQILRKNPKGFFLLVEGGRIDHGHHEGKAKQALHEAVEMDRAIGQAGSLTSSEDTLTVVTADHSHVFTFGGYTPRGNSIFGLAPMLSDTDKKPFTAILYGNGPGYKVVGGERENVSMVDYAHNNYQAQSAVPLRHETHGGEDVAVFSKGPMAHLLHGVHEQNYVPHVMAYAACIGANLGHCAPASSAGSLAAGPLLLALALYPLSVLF
Arbovirus anti – blocks arbovirus infection; arbovirus infection cell-based antiviral screen; inhibition, % at 10 µM; hit rate 0.37% among 200,000; AID 1251; in the data active means inhibition above about 30%
TNAP inh hi DEA – TNAP (human) inhibition, high acceptor; P05186; purified TNAP, CDP-star luminescence, 1 M DEA; inhibition, % at 20 µM; hit rate 0.03% among 200,000; AID 1135;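 active means over 50% inhibition of tissue-nonspecific alkaline phosphatase at 20 µM in the single-dose screen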
TNAP act hiacc – TNAP (human) activation, high acceptor. P05186. purified TNAP, CDP-star luminescence, 1 M DEA, 30 min; active compounds read high; 0 = EDTA background, 1 = DMSO-only activity. activation factor at 20 µM. 200,000 tested, under 10 active. AID 1136;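 active means activation factor at least 2 at 20 µM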
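Dosing: 20 µM single point. System: human TNAP. Amount: TNAP 1/800 final. Incubation: 30 min, room temperature. Read-out: TNAP activation factor scaled between EDTA and DMSO control wells. Signal: luminescence from CDP-star hydrolysis. Medium: 1 M DEA, pH 9.8, Mg2+, Zn2+. Control set: EDTA negative control, DMSO positive control.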
WT yeast gro inh – growth inhibition of WT yeast, mitochondrial fusion screen; mitochondrial fusion phenotypic screen, WT strain; AID 1362; hit rate 2.1% among 190,000; inhibition, % at 10 µM; in the data active means inhibition above about 58%; tested in S. cerevisiae
Numbers stand for hits; – = inactive; · = not tested or not shown. An excerpt weighted towards active compounds, which were near 2.6% of everything screened.

SMILES	TNAP inh no acc	Arbovirus anti	TNAP inh hi DEA	TNAP act hiacc	WT yeast gro inh
CC(C)N=c1scc(-c2cccs2)n1/N=C/c1ccc(O)c(O)c1O	–	–	–	–	82
Cc1ccnc(N2CCC(C(=O)Nc3cccc(C(F)(F)F)c3)CC2)n1	–	–	–	–	–
OC(CNCCc1ccccc1)c1ccccc1 (stereo not given)	–	–	–	–	–
O=C(/C=N/O)NCCN1CCCCC1	–	–	–	–	59
O=C(Nc1ccc(Cl)c(S(=O)(=O)N2CCOCC2)c1)c1ccccc1-c1ccc(C(F)(F)F)cc1	–	–	–	–	–
CCOC(=O)c1cc(CC)sc1NC(=O)c1cc(OC)c(OC)c(OC)c1	–	–	–	–	–
O=C(c1cccc(F)c1)N1CCN(Cc2ccco2)CC1	–	–	–	–	–
CC(C)C(=O)NC(=S)N(Cc1ccccc1)Cc1ccccc1	–	–	–	–	–
O=C(Nc1nc(=S)ss1)c1c(F)cccc1F	–	–	–	–	79
Cc1ccc(Sc2ccc(NC(=O)CCl)cc2)c(C)c1	–	–	–	–	64
c1ccc(-c2noc(-c3ccc4ccccc4c3)n2)cc1	–	–	–	–	–
COC(=O)CSCC(=O)Nc1nnc(-c2ccccc2C)s1	–	–	–	–	–
Cc1cc(Nc2ccccc2)nn1C(=O)c1ccc(Cl)cc1	–	–	–	–	80
CC(=O)N(CCC(Cc1ccccc1)c1ccc2c(c1)OCO2)Cc1ccccc1F (stereo not given)	–	–	–	–	77.8
N#CCCN(Cc1cccnc1)C(=S)Nc1ccc(OC(F)F)cc1	–	30.9	–	–	–
O=C(N=C1SCC(=O)N1c1ccccc1Cl)c1ccco1	–	–	–	–	–
CCOc1ccc(-c2cc(N3C(=O)Nc4ccccc4N3O)n[nH]2)cc1	52.1	–	–	–	–
CCOc1ccc(NS(=O)(=O)c2ccc(NC(=S)NC(=O)CC(C)C)cc2)cc1	–	–	–	–	79.5
O=C(Nc1ccc([N+](=O)[O-])cc1)Nc1ccc(OC(F)F)c(Cl)c1	–	–	–	–	84.1
Cc1ccc(C(=O)CC(=O)c2cccc(F)c2)c(O)c1	–	–	–	–	69
C/C(=N\OCC(=O)NC12CC3CC(CC(C3)C1)C2)c1cc2ccccc2o1	–	–	–	–	65.8
CCc1ccc(NC(=S)NCc2ccccc2)cc1	–	–	–	–	69.9
CCCC(=O)OCC(=O)NCc1ccc(Cl)cc1	–	–	–	–	–
COc1cccc(CN(C)c2nc(-c3cccs3)nc3ccccc23)c1	–	–	–	–	66
O=C(CSc1nc(-c2ccccc2)nn1C(=O)c1ccccc1)Nc1cccc([N+](=O)[O-])c1	54	–	–	–	–
SMILES	TNAP inh no acc	Arbovirus anti	TNAP inh hi DEA	TNAP act hiacc	WT yeast gro inh
CN1C=C/C(=C\c2cc[n+](C)c3ccccc23)c2ccccc21	–	–	–	–	69.1
Cc1ccc(CC2SC(=Nc3ccccc3)N(c3ccccc3)C2=O)cc1 (stereo not given)	–	–	–	–	61
COc1ccc(C(=O)O/N=C(\N)Cc2ccc(Cl)c(Cl)c2)cc1OC	–	–	–	–	94
CCn1c(N)nc2c1c(=O)n(C)c(=O)n2C	–	–	–	–	–
CC1CCN(c2nnc(-c3cccs3)c3ccccc23)CC1	–	–	–	–	–
CCOC(=O)c1c(NC(=O)OC)sc(C(=O)N(C)C)c1C	–	–	–	–	71
CCCc1sc(N)nc1-c1ccc(Cl)cc1	–	–	–	–	69
COc1cccc(-c2cc(C(=O)Nn3cnnc3)c3ccccc3n2)c1	–	38.3	–	–	–
O=C(O)Cc1ccc(C(=O)c2ccc(Cl)cc2Cl)s1	–	–	–	–	–
CC(C)(C)C(=O)Nc1cc(NC(=O)C(C)(C)C)cc(C(=O)Nc2cc(C(=O)O)cc(C(=O)O)c2)c1	–	–	–	–	–
Cc1ccc(CSc2nnc(-c3ccco3)o2)cc1	–	–	–	–	–
CC(=O)Nc1cccc(/C(C)=N/NS(=O)(=O)c2ccccc2)c1	–	–	–	–	–
O=C(c1ccccc1)c1cn[nH]c1-c1ccccc1O	77.6	–	–	–	–
CCC(C)Nc1c([N+](=O)[O-])cc(C)cc1[N+](=O)[O-] (stereo not given)	–	–	–	–	67
Cc1cc(C)nc(N2CCCC(C(=O)NCc3cccs3)C2)n1 (stereo not given)	–	–	–	–	70
Cc1csc(SCC(=O)c2cc(C)n(Cc3cccs3)c2C)n1	–	–	–	–	–
Cc1cc(C)cc(OCC(=O)OCC(=O)c2ccc3c(c2)NC(=O)CO3)c1	–	–	–	–	70
O=Nc1c(O)n(Cc2ccc(Cl)c(Cl)c2)c2ccccc12	–	–	–	–	–
C/C(=N\N=C(/N)SC1CC(=O)N(c2ccccc2)C1=O)c1cccs1 (stereo not given)	–	–	–	–	–
C(=C\c1ccccc1)/CN1CCN(c2ncnc3c2oc2ccccc23)CC1	–	–	–	–	67
CC(C)(C)c1ccc(S(=O)(=O)N2CCC(c3nc4ccc(Cl)cc4[nH]3)CC2)cc1	–	–	–	–	69
O=C(Nc1nc(-c2cccs2)cs1)c1cccc(S(=O)(=O)N2CCCCC2)c1	–	–	–	–	–
CS(=O)(=O)n1nc(-c2ccc(Cl)cc2)nc1SCc1ccccc1	68	–	–	–	–
CC(C)c1ccc(S(=O)(=O)c2ccc(NN)cc2)cc1	–	–	–	–	69
CC(=O)n1nc(-c2cccnc2)nc1NCc1cccs1	57.4	–	–	–	–
SMILES	TNAP inh no acc	Arbovirus anti	TNAP inh hi DEA	TNAP act hiacc	WT yeast gro inh
COc1ccccc1CNC(=S)NCCc1ccccc1	–	–	–	–	69
CCn1c(=S)[nH]c2scc(-c3cccs3)c2c1=O	–	–	–	–	–
COc1ccc(Br)cc1CN(C)CC(=O)Nc1c(Cl)cccc1Cl	–	30	–	–	–
COc1cc(/C=C2\SC(=S)NC2=O)ccc1OS(=O)(=O)c1ccccc1	–	–	–	–	79
Cc1ccc(S(=O)(=O)Nc2ccc(N=Nc3ccc(O)cc3)cc2)cc1	–	–	–	–	71
Cc1ccc(C(=O)c2c[nH]c(C(=O)NCc3cccnc3)c2)cc1	–	–	–	–	–
COc1cc(C(=O)Nc2nc(-c3ccc(F)cc3)cs2)ccc1OCC(=O)N1CCOCC1	–	83.3	–	–	–
COCCN1Cc2cccc(C(=O)N3CCN(c4cc(C)ccc4C)CC3)c2C1=O	–	–	–	–	–
COc1ccccc1NC(=O)c1csc2c1CCCC2	–	–	–	–	–
O=C(NC1CCS(=O)(=O)C1)C12CC3CC(CC(C3)C1)C2 (stereo not given)	–	–	–	–	–
CCNC(=S)NNC(=O)c1cc(-c2ccc(OC)cc2)nc2ccccc12	–	–	–	–	67.5
COc1ccc(-c2nc(N)n(C(=O)c3ccccc3Cl)n2)cc1	–	–	–	–	–
